Source: PubChem (several laboratories)
Cdc25B inh = human M-phase inducer phosphatase 2 inhibition | inhibition, %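 (compounds tested at 10 µM final in the well)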 | AID 368 | recombinant Cdc25B, OMFP fluorescence Ex485/Em525 | 65,000 compounds, 0.1% hits | P30305; in the data active = inhibition above about 50%
JNK3 blocker = blocks human JNK3 kinase activity. purified JNK3 kinase activity, HTS. P53779. AID 746. inhibition, % at 8 µM. 60,000 compounds, 0.61% hits; in the data active = inhibition above about 17%;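 note: 0% = DMSO and 100% = reference inhibitor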
RORa activator = activates the human nuclear receptor RORA; P35398; CHO-K1 Gal4-RORA LBD luciferase reporter, luminescence; percent increase over mock-subtracted basal signal; activation, % at 10 µM; 65,000 compounds, 1.5% hits; AID 560;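 active = activation above the mean of all tested compounds plus 3 SD, cut at about 49% in these data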;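 note: 0% = DMSO-treated RORA cells and 100% = added signal equal to DMSO minus mock-transfected cells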
MKP-1 inh = human dual specificity phosphatase 1 inhibition | P28562 | recombinant MKP-1, OMFP hydrolysis fluorescence | inhibition, %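 (compounds tested at a single concentration somewhere between 10 and 100 µM)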 | 65,000 compounds, 0.15% hits | AID 374;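 active = inhibition above about 50%, limit read from the data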;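 note: 0% = DMSO max control wells and 100% = wells with enzyme stopped by NaOH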
Hsp90 block = displaces geldanamycin probe from tumor Hsp90; 64,000 compounds, 0.35% hits; inhibition, % at 30 µM; NCI-N417 lysate Hsp90, Cy3B-geldanamycin FP displacement; AID 429; P07900;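 active = inhibition above 50%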;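 note: 0% = tracer plus lysate wells and 100% = tracer alone without lysate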
SF1 activator = SF-1 (human) activation; CHO-K1 Gal4-SF-1 LBD luciferase reporter; % increase over DMSO SF-1-specific signal; activation, % at 10 µM; 65,000 compounds, 1.9% hits; AID 522;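 active = activation above the mean activation of all tested compounds plus 3 SD, cut at about 50% in these data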
Target sequence (Q13285 whole entry, looked up, the tested form may be a part): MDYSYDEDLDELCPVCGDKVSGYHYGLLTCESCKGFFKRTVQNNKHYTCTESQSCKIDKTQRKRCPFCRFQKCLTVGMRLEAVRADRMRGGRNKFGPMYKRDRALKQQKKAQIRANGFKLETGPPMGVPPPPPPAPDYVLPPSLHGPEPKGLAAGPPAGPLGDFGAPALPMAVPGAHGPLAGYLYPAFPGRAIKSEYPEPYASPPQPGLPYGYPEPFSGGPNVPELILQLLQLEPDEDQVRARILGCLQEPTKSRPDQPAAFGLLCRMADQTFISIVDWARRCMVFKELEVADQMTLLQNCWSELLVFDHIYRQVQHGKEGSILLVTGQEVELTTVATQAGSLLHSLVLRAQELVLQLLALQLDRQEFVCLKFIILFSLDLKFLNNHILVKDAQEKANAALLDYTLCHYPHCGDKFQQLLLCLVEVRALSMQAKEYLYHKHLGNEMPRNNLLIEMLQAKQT
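Compound – one dose, 10 µM compound, 1% DMSO · Test system – transient Gal4-SF-1 LBD reporter, CHO-K1 · Input – 4,000 cells in each well · Read-out basis – percent activation relative to DMSO median and mock-transfected background · Replicates – single measurement per compound · Technique – steady-glow luciferase luminescence, read after 15 min reagent incubation · Timing – 20 h compound treatment, 37 °C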
Numbers without * were called inactive. Compounds with a hit are over-represented: about 3.4% of the library has one in this group of screens.

Screening O=C1c2ccccc2C(=O)N1CCN1CCc2ccccc21 returned Cdc25B inh -7, JNK3 blocker 2, RORa activator 37, MKP-1 inh -14, Hsp90 block -12 and SF1 activator 52*.
For CN(C)c1ccc(-c2ccccc2)nn1 the results were Cdc25B inh -7, RORa activator 56*, MKP-1 inh -4, Hsp90 block -2 and SF1 activator 26.
`Cc1nc(NC(=O)c2ccco2)sc1C(=O)Nc1ccc(Br)cc1` gave Cdc25B inh -4, JNK3 blocker -3, RORa activator 23, MKP-1 inh -6, Hsp90 block 2 and SF1 activator 4.
Screening O=C(OCC(=O)c1cccs1)c1ccc(NC(=O)c2ccco2)cc1 returned Cdc25B inh 3, RORa activator -15, MKP-1 inh 7 and SF1 activator 17.
For COc1ccccc1-c1nn2c(-c3ccco3)nnc2s1 the results were Cdc25B inh 11, JNK3 blocker 1, RORa activator 36, MKP-1 inh -4, Hsp90 block -4 and SF1 activator 59*.
For COc1ccc(C(CC(=O)Nc2nccs2)n2cccc2)cc1 (configuration not stated) the results were Cdc25B inh -10, JNK3 blocker -3, RORa activator 48, MKP-1 inh 4, Hsp90 block -4 and SF1 activator 55*.
Cn1c(SCc2ccccc2F)nc2cccnc21 was read as Cdc25B inh 0, JNK3 blocker 4, RORa activator 80*, MKP-1 inh -19, Hsp90 block -1 and SF1 activator 6.
C=CCNC(=O)CN(c1cccc(Br)c1)S(C)(=O)=O was read as Cdc25B inh -9, JNK3 blocker -6, RORa activator 6, MKP-1 inh 4, Hsp90 block 88* and SF1 activator -19.
`O=C(Nc1ncc(Cc2ccccc2)s1)c1cccs1` gave Cdc25B inh 1, JNK3 blocker 6, RORa activator 43, MKP-1 inh 3, Hsp90 block -4 and SF1 activator 39.
COc1ccc(NC(=O)CC2C(=O)N(c3cccc(OC)c3)C(=O)N2C2CCCCC2)cc1 (configuration not stated) was read as Cdc25B inh -4, RORa activator 3, MKP-1 inh 7, Hsp90 block -4 and SF1 activator -1.
Cn1nnc2c(NCc3ccco3)nccc21 was read as Cdc25B inh -5, RORa activator 3, MKP-1 inh -7 and SF1 activator 4.
CC(C)(C)n1ncc2c(=O)n(CC(=O)c3ccc(Cl)cc3)cnc21 was read as Cdc25B inh -16, JNK3 blocker 1, RORa activator 59*, MKP-1 inh -16, Hsp90 block 1 and SF1 activator 87*.
O=C1CCn2nc(-c3ccc(Cl)cc3)cc2N1 was read as Cdc25B inh -4, JNK3 blocker 3, RORa activator 61*, MKP-1 inh 4, Hsp90 block 0 and SF1 activator 31.
Screening NC(=O)c1cc[n+](CC2=C(C(=O)O)N3C(=O)[C@@H](NC(=O)[C@@H](c4ccccc4)S(=O)(=O)[O-])[C@H]3SC2)cc1 returned Hsp90 block 1.
`Cc1ccccc1-c1noc(-c2ccc(O)cc2)n1` gave Cdc25B inh 3, JNK3 blocker 6, RORa activator 101*, MKP-1 inh 7, Hsp90 block -3 and SF1 activator 33.
For CC(C)NC(=O)c1cc(-c2ccc(Br)cc2)on1 the results were Cdc25B inh -10, JNK3 blocker -2, RORa activator 66*, MKP-1 inh -4, Hsp90 block -4 and SF1 activator 35.
`COC(=O)c1c(-c2cccs2)csc1NC(=O)c1cccnc1` gave Cdc25B inh 0, JNK3 blocker 2, RORa activator -4, MKP-1 inh 26, Hsp90 block -2 and SF1 activator -8.
O=C(Nc1ccccc1C(=O)O)c1ccc2ccccc2n1 was read as Cdc25B inh -15, JNK3 blocker 9, RORa activator 45, MKP-1 inh 7, Hsp90 block -6 and SF1 activator 80*.
COc1cc(C(=O)OCC(=O)c2cc(C)n(C)c2C)cc(OC)c1OC was read as Cdc25B inh 2, JNK3 blocker 0, RORa activator 36, MKP-1 inh -1, Hsp90 block -3 and SF1 activator 52*.
`Cn1c(-n2c(CCN3C(=O)c4ccccc4C3=O)nc3ccccc3c2=O)nc2ccccc21` gave Cdc25B inh -6, JNK3 blocker 7, RORa activator 57*, MKP-1 inh 9, Hsp90 block -8 and SF1 activator 16.
Screening O=C1CCN2C=Nc3cccc4ccc1c2c34 returned Cdc25B inh 80*, JNK3 blocker -13, RORa activator -2, MKP-1 inh 11, Hsp90 block 36 and SF1 activator -8.
`O=C1CN(C(=O)CCCc2c[nH]c3ccccc23)c2ccccc2N1` gave Cdc25B inh -10, JNK3 blocker -6, RORa activator 2, MKP-1 inh 14, Hsp90 block -3 and SF1 activator 4.
Cc1n[nH]c(C)c1SCC(=O)Nc1ccc(F)cc1 was read as Cdc25B inh -14, JNK3 blocker -1, RORa activator -11, MKP-1 inh -3, Hsp90 block 3 and SF1 activator -3.
Brc1ccc(-c2nc(-c3cccnc3)no2)o1 was read as Cdc25B inh 2, JNK3 blocker 1, RORa activator 28, MKP-1 inh -20, Hsp90 block -4 and SF1 activator 66*.
CCCCCCCCCCCCCCCCCCOC[C@H](COP(=O)([O-])OCC[N+](C)(C)C)OC was read as Hsp90 block -1.
Cc1cc(C)nc(N2CCN(c3ncnc4c3cnn4Cc3ccc(Cl)cc3Cl)CC2)n1 was read as Cdc25B inh 0, JNK3 blocker 2, RORa activator -5, MKP-1 inh -12, Hsp90 block -1 and SF1 activator -12.
Cc1ccc(CN2CCN(CC(=O)N3CCC(C(N)=O)CC3)C2=O)cc1 was read as Cdc25B inh 70*, JNK3 blocker 0, RORa activator 6, MKP-1 inh -1, Hsp90 block -1 and SF1 activator 4.
Screening CC(=O)c1ccc(N(C)C)c2c(N(C)C)cccc12 returned Cdc25B inh -14, JNK3 blocker -10, RORa activator -11, MKP-1 inh 6, Hsp90 block 2 and SF1 activator -5.
Screening COc1ccccc1Cc1nc(-c2ccc(Br)o2)no1 returned Cdc25B inh 2, JNK3 blocker 3, RORa activator 31, MKP-1 inh 4, Hsp90 block -6 and SF1 activator 23.
For NC(=O)Cc1c[nH]c2cccc(O)c12 the results were Cdc25B inh -2, JNK3 blocker -7, RORa activator 6, MKP-1 inh -3, Hsp90 block 6 and SF1 activator -7.
